In ChEMBL document CHEMBL3045045, “Antifungal activity of CHE-23C, a dimeric sesquiterpene from Chloranthus henryi” (2009):
Values after ≈ are worked out from the molar mass of the structure shown.

How the values were obtained:
Format in all cases: functional
Corticium [1] = test: Antifungal activity against Corticium sasaki infected compound pre-treated rice plant seedlings through soil application of fungus assessed as rice sheath blight disease control efficacy at 50 ug/mL under greenhouse conditions
Procedure, shortened: (§1)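 Rice seedlings at fourth-leaf stage sprayed to runoff with compound in 1% Tween 20 (water/DMSO 99:1), left 24 h, then inoculated by adding 7-day-old C. sasaki cultures to soil. Greenhouse; three replicates, randomized complete block; % control = 100×[(A−B)/A] from infected sheath area relative to Tween 20/1% DMSO-treated plants.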

Corticium [2] = test: Antifungal activity against Corticium sasaki infected compound pre-treated rice plant seedlings through soil application of fungus assessed as rice sheath blight disease control efficacy at 5 ug/mL under greenhouse conditions; procedure, shortened: as §1
Blumeria hordei [3] = test: Antifungal activity against Blumeria graminis f. sp. hordei infected compound pre-treated barley plant seedlings assessed as barley powdery mildew disease control efficacy at 100 ug/mL under greenhouse conditions
Procedure, shortened: (§2)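 Barley or wheat seedlings sprayed to runoff with compound in 1% Tween 20 containing water/DMSO (99:1); controls got Tween 20 with 1% DMSO; left 24 h before inoculation; greenhouse. Pots in randomized complete block, three replicates; infected leaf area averaged and converted to % control = 100×[(A−B)/A] versus Tween-only plants.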

Blumeria hordei [4] = test: Antifungal activity against Blumeria graminis f. sp. hordei infected compound pre-treated barley plant seedlings assessed as barley powdery mildew disease control efficacy at 33 ug/mL under greenhouse conditions
Procedure, shortened: (§3)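 Greenhouse protective assay. Seedlings were sprayed to runoff with compound in 1% Tween 20 containing 1% DMSO; controls got Tween 20 with 1% DMSO. Plants stood 24 h before pathogen inoculation. Infected leaf area was scored. Three replicates in randomized complete blocks; % control = 100 × (A−B)/A against the Tween-only control; means compared by LSD at P = 0.05.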

Blumeria hordei [5] = test: Antifungal activity against Blumeria graminis f. sp. hordei infected compound pre-treated barley plant seedlings assessed as barley powdery mildew disease control efficacy at 11 ug/mL under greenhouse conditions; procedure, shortened: as §3
Pyricularia grisea [6] = test: Antifungal activity against Magnaporthe grisea infected compound pre-treated rice plant seedlings assessed as rice blast disease control efficacy at 11 ug/mL under greenhouse conditions
Procedure, shortened: (§4)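 Rice seedlings at third-leaf stage sprayed to runoff with compound in 1% Tween 20 (water/DMSO 99:1), left 24 h, then sprayed with M. grisea spores (5 × 10^5 spores/mL). Greenhouse; randomized complete block, three replicates; % control = 100×[(A−B)/A] from infected leaf area versus Tween 20/1% DMSO controls.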

Cryptococcus neoformans = test: Antifungal activity against Cryptococcus neoformans ATCC 36556 after 48 to 72 hr […]
Candida tropicalis = test: Antifungal activity against Candida tropicalis ATCC 13803 after 48 to 72 hr by agar dilution method
Pichia kudriavzevii = test: Antifungal activity against Pichia kudriavzevii ATCC 42720 after 48 to 72 hr by agar dilution method
Clavispora lusitaniae = test: Antifungal activity against Clavispora lusitaniae ATCC 6258 after 48 to 72 hr by agar dilution method
Puccinia recondita [7] = test: Antifungal activity against Puccinia recondita infected compound pre-treated wheat plant seedlings assessed as wheat leaf rust disease control efficacy at 100 ug/mL under greenhouse conditions; procedure, shortened: as §3
Puccinia recondita [8] = test: Antifungal activity against Puccinia recondita infected compound pre-treated wheat plant seedlings assessed as wheat leaf rust disease control efficacy at 33 ug/mL under greenhouse conditions; procedure, shortened: as §3
Puccinia recondita [9] = test: Antifungal activity against Puccinia recondita infected compound pre-treated wheat plant seedlings assessed as wheat leaf rust disease control efficacy at 11 ug/mL under greenhouse conditions; procedure, shortened: as §3
Phytophthora infestans [10] = test: Antifungal activity against Phytophthora infestans infected compound pre-treated tomato plant seedlings assessed as tomato late blight disease control efficacy at 100 ug/mL measured after 2 days under greenhouse conditions
Procedure, shortened: (§5)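 Tomato seedlings at second-leaf stage sprayed to runoff with compound in 1% Tween 20 (water/DMSO 99:1), left 24 h, then sprayed with P. infestans zoospore suspension (5 × 10^4 sporangia/mL). Held 1 day at 20 C, 100% RH, then 2 days in growth chamber. Three replicates, randomized blocks; % control from infected area versus Tween 20/1% DMSO controls.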

Phytophthora infestans [11] = test: Antifungal activity against Phytophthora infestans infected compound pre-treated tomato plant seedlings assessed as tomato late blight disease control efficacy at 33 ug/mL measured after 2 days under greenhouse conditions; procedure, shortened: as §5
Phytophthora infestans [12] = test: Antifungal activity against Phytophthora infestans infected compound pre-treated tomato plant seedlings assessed as tomato late blight disease control efficacy at 11 ug/mL measured after 2 days under greenhouse conditions; procedure, shortened: as §5
Candida albicans [13] = test: Antifungal activity against Candida albicans isolate A207 after 48 to 72 hr by agar dilution method
Candida albicans [14] = test: Antifungal activity against Candida albicans ATCC 10231 after 48 to 72 hr by agar dilution method
Globisporangium ultimum = test: Antifungal activity against Pythium ultimum after 48 to 72 hr by agar dilution method
Procedure, shortened: (§6)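 Agar dilution MIC on field-isolate phytopathogens. Compound in DMSO added to molten potato dextrose agar at 0.25-128 μg/mL (2-fold serial dilution). Inocula were 5 mm mycelial disks cut from actively growing colony margins after 3-7 days at 20-25 C. Plates were incubated at 20-25 C for 24-72 h. MIC is the lowest concentration giving complete growth inhibition versus a no-compound control. Run three times.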

Rhizoctonia solani = test: Antifungal activity against Rhizoctonia solani after 48 to 72 hr by agar dilution method; procedure, shortened: as §6
Phytophthora infestans [15] = test: Antifungal activity against Phytophthora infestans after 48 to 72 hr by agar dilution method
Procedure, shortened: (§7)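 Agar dilution: DMSO stock added to molten medium (potato dextrose agar, or V-8 juice agar) at 0.25–128 μg/mL, 2-fold series. Inoculum was 5 mm mycelial disks from actively growing colony margins pre-grown 3–7 days at 20–25 C. Plates incubated 20–25 C for 24–72 h. MIC = lowest concentration giving complete growth inhibition versus compound-free plate; three repeats.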

Pyricularia grisea [16] = test: Antifungal activity against Magnaporthe grisea after 48 to 72 hr by agar dilution method; procedure, shortened: as §7
Colletotrichum lagenaria = test: Antifungal activity against Colletotrichum lagenaria after 48 to 72 hr by agar dilution method; procedure, shortened: as §6
Fusarium oxysporum = test: Antifungal activity against Fusarium oxysporum after 48 to 72 hr by agar dilution method; procedure, shortened: as §6
Botrytis cinerea [17] = test: Antifungal activity against Botryotinia fuckeliana after 48 to 72 hr by agar dilution method; procedure, shortened: as §6
Alternaria kikuchiana = test: Antifungal activity against Alternaria kikuchiana after 48 to 72 hr by agar dilution method; procedure, shortened: as §6
Botrytis cinerea [18] = test: Antifungal activity against Botryotinia fuckeliana infected in compound pre-treated tomato plant seedlings assessed as tomato gray mold disease control efficacy at 100 ug/mL measured 3 days post fungus inoculation under greenhouse conditions
Procedure, shortened: (§8)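 Tomato seedlings were sprayed to runoff with compound in 1% Tween 20 containing 1% DMSO; controls got Tween 20 with 1% DMSO. After 24 h, second-leaf-stage plants were sprayed with B. cinerea spores (10^6/mL) and kept dark at 20 C, 100% RH. Infected leaf area was scored 3 days post-inoculation. Three replicates in randomized complete blocks; % control = 100 × (A−B)/A against the Tween-only control.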

Botrytis cinerea [19] = test: Antifungal activity against Botryotinia fuckeliana infected in compound pre-treated tomato plant seedlings assessed as tomato gray mold disease control efficacy at 33 ug/mL measured 3 days post fungus inoculation under greenhouse conditions; procedure, shortened: as §8
Botrytis cinerea [20] = test: Antifungal activity against Botryotinia fuckeliana infected in compound pre-treated tomato plant seedlings assessed as tomato gray mold disease control efficacy at 11 ug/mL measured 3 days post fungus inoculation under greenhouse conditions; procedure, shortened: as §8
Corticium [21] = test: Antifungal activity against Corticium sasaki infected compound pre-treated rice plant seedlings through soil application of fungus assessed as rice sheath blight disease control efficacy at 100 ug/mL under greenhouse conditions
Procedure, shortened: (§9)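 Rice seedlings were sprayed to runoff with compound in 1% Tween 20 containing 1% DMSO; controls got Tween 20 with 1% DMSO. After 24 h, fourth-leaf-stage plants were inoculated by adding 7-day-old C. sasaki cultures to the soil. Infected sheath area was scored. Three replicates in randomized complete blocks; % control = 100 × (A−B)/A against the Tween-only control.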

Corticium [22] = test: Antifungal activity against Corticium sasaki infected compound pre-treated rice plant seedlings through soil application of fungus assessed as rice sheath blight disease control efficacy at 33 ug/mL under greenhouse conditions; procedure, shortened: as §9
Corticium [23] = test: Antifungal activity against Corticium sasaki infected compound pre-treated rice plant seedlings through soil application of fungus assessed as rice sheath blight disease control efficacy at 11 ug/mL under greenhouse conditions; procedure, shortened: as §9
Pyricularia grisea [24] = test: Antifungal activity against Magnaporthe grisea infected compound pre-treated rice plant seedlings assessed as rice blast disease control efficacy at 100 ug/mL under greenhouse conditions; procedure, shortened: as §4
Pyricularia grisea [25] = test: Antifungal activity against Magnaporthe grisea infected compound pre-treated rice plant seedlings assessed as rice blast disease control efficacy at 33 ug/mL under greenhouse conditions; procedure, shortened: as §4
Botrytis cinerea [26] = test: Antifungal activity against Botryotinia fuckeliana infected in compound pre-treated tomato plant seedlings assessed as tomato gray mold disease control efficacy at 50 ug/mL measured 3 days post fungus inoculation under greenhouse conditions
Botrytis cinerea [27] = test: Antifungal activity against Botryotinia fuckeliana infected in compound pre-treated tomato plant seedlings assessed as tomato gray mold disease control efficacy at 5 ug/mL measured 3 days post fungus inoculation under greenhouse conditions
Blumeria hordei [28] = test: Antifungal activity against Blumeria graminis f. sp. hordei infected compound pre-treated barley plant seedlings assessed as barley powdery mildew disease control efficacy at 1 ug/mL under greenhouse conditions; procedure, shortened: as §2
Phytophthora infestans [29] = test: Antifungal activity against Phytophthora infestans infected compound pre-treated tomato plant seedlings assessed as tomato late blight disease control efficacy at 50 ug/mL measured after 2 days under greenhouse conditions; procedure, shortened: as §5
Puccinia recondita [30] = test: Antifungal activity against Puccinia recondita infected compound pre-treated wheat plant seedlings assessed as wheat leaf rust disease control efficacy at 20 ug/mL under greenhouse conditions; procedure, shortened: as §2
Puccinia recondita [31] = test: Antifungal activity against Puccinia recondita infected compound pre-treated wheat plant seedlings assessed as wheat leaf rust disease control efficacy at 50 ug/mL under greenhouse conditions; procedure, shortened: as §2
Phytophthora infestans [32] = test: Antifungal activity against Phytophthora infestans infected compound pre-treated tomato plant seedlings assessed as tomato late blight disease control efficacy at 10 ug/mL measured after 2 days under greenhouse conditions; procedure, shortened: as §5
Phytophthora infestans [33] = test: Antifungal activity against Phytophthora infestans infected compound pre-treated tomato plant seedlings assessed as tomato late blight disease control efficacy at 2 ug/mL measured after 2 days under greenhouse conditions; procedure, shortened: as §5

OCC1=C[C@H](N[C@H]2C[C@H](CO)[C@@H](O[C@@H]3O[C@H](CO)[C@@H](O)[C@H](O)[C@H]3O)[C@H](O)[C@H]2O)[C@H](O)[C@@H](O)[C@@H]1O [VALIDAMYCIN]
Efficacy (Corticium [1]): 100% | Efficacy (Corticium [2]): 75%

C/C=C(\C)C(=O)OC[C@]1(O)[C@H]2C[C@H]2[C@]2(C)[C@@H]3CC4=C5[C@H](/C(=C(/C)C(=O)OC)C(=O)[C@H](O)[C@@]5(C)[C@@H]5C[C@H]45)[C@@]34OC(=O)C(COC(C)=O)=C4C[C@@H]12
Efficacy (Blumeria hordei [3]): 17% | Efficacy (Blumeria hordei [4]): 0% | Efficacy (Blumeria hordei [5]): 0% | Efficacy (Pyricularia grisea [6]): 67% | MIC (Cryptococcus neoformans): 16 µg/mL (≈ 23.6 µM) | MIC (Candida tropicalis): > 128 µg/mL | MIC (Pichia kudriavzevii): 128 µg/mL (≈ 189 µM) | MIC (Clavispora lusitaniae): 128 µg/mL (≈ 189 µM) | Efficacy (Puccinia recondita [7]): 100% | Efficacy (Puccinia recondita [8]): 87% | Efficacy (Puccinia recondita [9]): 80% | Efficacy (Phytophthora infestans [10]): 93% | Efficacy (Phytophthora infestans [11]): 91% | Efficacy (Phytophthora infestans [12]): 29% | MIC (Candida albicans [13]): 8 µg/mL (≈ 11.8 µM) | MIC (Candida albicans [14]): 64 µg/mL (≈ 94.6 µM) | MIC (Globisporangium ultimum): 1 µg/mL (≈ 1.48 µM) | MIC (Rhizoctonia solani): 16 µg/mL (≈ 23.6 µM) | MIC (Phytophthora infestans [15]): 32 µg/mL (≈ 47.3 µM) | MIC (Pyricularia grisea [16]): 4 µg/mL (≈ 5.91 µM) | MIC (Colletotrichum lagenaria): 8 µg/mL (≈ 11.8 µM) | MIC (Fusarium oxysporum): 16 µg/mL (≈ 23.6 µM) | MIC (Botrytis cinerea [17]): 8 µg/mL (≈ 11.8 µM) | MIC (Alternaria kikuchiana): 8 µg/mL (≈ 11.8 µM) | Efficacy (Botrytis cinerea [18]): 36% | Efficacy (Botrytis cinerea [19]): 14% | Efficacy (Botrytis cinerea [20]): 7.2% | Efficacy (Corticium [21]): 69% | Efficacy (Corticium [22]): 50% | Efficacy (Corticium [23]): 50% | Efficacy (Pyricularia grisea [24]): 72% | Efficacy (Pyricularia grisea [25]): 50%

N#Cc1c[nH]cc1-c1cccc2c1OC(F)(F)O2 [FLUDIOXONIL]
Efficacy (Botrytis cinerea [26]): 100% | Efficacy (Botrytis cinerea [27]): 82%

CCCCNC(=O)n1c(NC(=O)OC)nc2ccccc21 [BENOMYL]
Efficacy (Blumeria hordei [28]): 90% | Efficacy (Blumeria hordei [3]): 100%

N#Cc1c(Cl)c(Cl)c(Cl)c(C#N)c1Cl [CHLOROTHALONIL]
Efficacy (Phytophthora infestans [29]): 94% | Efficacy (Phytophthora infestans [10]): 100%

CC1=C(C(=O)Nc2ccccc2)SCCO1 [CARBOXIN]
Efficacy (Puccinia recondita [30]): 43% | Efficacy (Puccinia recondita [31]): 100%

COc1ccc(C(=CC(=O)N2CCOCC2)c2ccc(Cl)cc2)cc1OC [DIMETHOMORPH]
Efficacy (Phytophthora infestans [32]): 100% | Efficacy (Phytophthora infestans [33]): 64%
